ChEMBL document CHEMBL1938298, “Synthesis and characterization of [¹²⁵I]2-iodo N-[(S)-{(S)-1-methylpiperidin-2-yl}(phenyl)methyl]3-trifluoromethyl-benzamide as novel imaging probe for glycine transporter 1” (Bioorg Med Chem, 2011)
The source made the active and inactive calls. The calls are words filed in the database; no cut-off is given here.

Experiments:
[1] = biological target: T1, Sodium- and chloride-dependent glycine transporter 1 (Rattus norvegicus) (UniProt P28572); experiment: Binding affinity to GlyT1 in rat brain striatum at 0.03 to 0.04 nM preincubated for 20 mins in binding buffer before compound addition measured after 30 mins by autoradiography in presence of 0.01 mM GlyT1 inhibitor SSR504734 relative to control; type: tissue-based; conditions: tested as the 125I-labelled form
T1 sequence (whole entry): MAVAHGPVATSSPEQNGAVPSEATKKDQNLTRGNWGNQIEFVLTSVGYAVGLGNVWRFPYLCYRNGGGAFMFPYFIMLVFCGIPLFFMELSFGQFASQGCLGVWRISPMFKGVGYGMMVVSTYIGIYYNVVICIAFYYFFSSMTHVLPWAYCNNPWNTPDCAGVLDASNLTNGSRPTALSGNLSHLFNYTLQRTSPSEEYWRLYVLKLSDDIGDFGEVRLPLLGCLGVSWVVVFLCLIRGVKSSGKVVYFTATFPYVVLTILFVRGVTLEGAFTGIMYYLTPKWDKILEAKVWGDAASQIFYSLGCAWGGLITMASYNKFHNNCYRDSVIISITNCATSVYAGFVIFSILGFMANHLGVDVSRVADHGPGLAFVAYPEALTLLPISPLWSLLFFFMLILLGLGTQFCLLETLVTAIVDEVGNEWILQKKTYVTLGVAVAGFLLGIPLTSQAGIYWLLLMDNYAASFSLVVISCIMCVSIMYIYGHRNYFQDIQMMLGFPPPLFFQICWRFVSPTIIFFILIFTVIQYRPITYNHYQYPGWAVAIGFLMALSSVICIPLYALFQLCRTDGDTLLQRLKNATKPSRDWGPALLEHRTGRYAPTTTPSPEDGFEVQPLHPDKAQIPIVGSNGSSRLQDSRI

[2] = biological target: T1, Sodium- and chloride-dependent glycine transporter 1 (Rattus norvegicus); experiment: Binding affinity to GlyT1 in rat brain thalamus at 0.03 to 0.04 nM preincubated for 20 mins in binding buffer before compound addition measured after 30 mins by autoradiography in presence of GlyT1 inhibitor N-Me-SSR504734 relative to control; type: tissue-based; conditions: tested as the 125I-labelled form
[3] = biological target: T1, Sodium- and chloride-dependent glycine transporter 1 (Rattus norvegicus); experiment: Binding affinity to GlyT1 in rat brain hippocampus at 0.03 to 0.04 nM preincubated for 20 mins in binding buffer before compound addition measured after 30 mins by autoradiography in presence of 1 mM GlyT1 substrate glycine relative to control; type: tissue-based; conditions: tested as the 125I-labelled form
Method in brief: (§1)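 Rat brain sagittal sections (20 µm) preincubated 20 min at 25 °C in Tris-HCl buffer pH 7.5 (NaCl, KCl, MgCl2, CaCl2), then 30 min at 25 °C with [125I] tracer (100 kBq, 0.03–0.04 nM) plus competitor (10 µM; glycine 1 or 10 mM). Cold washes, imaging plate 3 days, ROI PSL minus background per mm². % control from ≥triplicate slices, three rats.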

[4] = biological target: T1, Sodium- and chloride-dependent glycine transporter 1 (Rattus norvegicus); experiment: Binding affinity to GlyT1 in rat brain cerebellum at 0.03 to 0.04 nM preincubated for 20 mins in binding buffer before compound addition measured after 30 mins by autoradiography in presence of 10 mM GlyT1 substrate glycine relative to control; type: tissue-based; conditions: tested as the 125I-labelled form; method in brief: as §1
[5] = biological target: T1, Sodium- and chloride-dependent glycine transporter 1 (Rattus norvegicus); experiment: Binding affinity to GlyT1 in rat brain cerebral cortex at 0.03 to 0.04 nM preincubated for 20 mins in binding buffer before compound addition measured after 30 mins by autoradiography in presence of 0.01 mM NMDA receptor glycine site antagonist L-701,324 relative to control; type: tissue-based; conditions: tested as the 125I-labelled form; method in brief: as §1
Mus musculus [6] = experiment: In vivo binding affinity to GlyT1 in ddY mouse brain thalamus at 200 kBq, iv after 60 mins by autoradiography relative to control; type: functional, organism-based; conditions: tested as the 125I-labelled form
[7] = biological target: T1, Sodium- and chloride-dependent glycine transporter 1 (Rattus norvegicus); experiment: Binding affinity to GlyT1 in rat brain corpus callosum at 0.03 to 0.04 nM preincubated for 20 mins in binding buffer before compound addition measured after 30 mins by autoradiography in presence of 1 mM GlyT1 substrate glycine relative to control; type: tissue-based; conditions: tested as the 125I-labelled form; method in brief: as §1
[8] = biological target: T1, Sodium- and chloride-dependent glycine transporter 1 (Rattus norvegicus); experiment: Binding affinity to GlyT1 in rat cortical brain homogenate assessed per mg of protein after 60 mins by gamma counting; type: tissue-based; conditions: tested as the 125I-labelled form
Method in brief: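 Saturation binding on washed rat cortical membranes (25 µg protein) with [125I]tracer 0.1–20 nM in TB1 buffer (120 mM NaCl, 2 mM KCl, 1 mM CaCl2, 1 mM MgCl2, 10 mM HEPES, pH 7.5), 60 min at room temperature. Nonspecific binding defined with 10 µM unlabeled ligand. GF/B filtration with ice-cold buffer washes, gamma counting; Kd and Bmax from saturation analysis.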

[9] = biological target: T1, Sodium- and chloride-dependent glycine transporter 1 (Rattus norvegicus); experiment: Binding affinity to GlyT1 in rat brain medullary region at 0.03 to 0.04 nM preincubated for 20 mins in binding buffer before compound addition measured after 30 mins by autoradiography in presence of 0.01 mM GlyT1 inhibitor HPCP relative to control; type: tissue-based; conditions: tested as the 125I-labelled form; method in brief: as §1
Mus musculus [10] = experiment: In vivo binding affinity to GlyT1 in ddY mouse brain striatum at 200 kBq, iv after 60 mins by autoradiography relative to control; type: functional, organism-based; conditions: tested as the 125I-labelled form
Mus musculus [11] = experiment: In vivo binding affinity to GlyT1 in ddY mouse brain cerebellum at 33.3 kBq, iv after 60 mins in presence of SSR504734 2 mg/kg, iv administered 15 mins prior to compound administration relative to control; type: functional, organism-based; design: dose 2 mg/kg; conditions: tested as the 125I-labelled form
Method in brief: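 Blocking study in male ddY mice (6 weeks, 30–35 g). The blocker (2 mg/kg in 30% DMSO/saline) was injected i.v. 15 min before about 33.3 kBq [125I]tracer i.v.; mice were killed at 30 or 60 min. Brains were divided into cortex, corpus callosum, hippocampus, thalamus, midbrain, medulla and cerebellum, weighed and gamma-counted as % dose/g. Values are mean ± SD, n = 5–6, compared to control by Kruskal–Wallis with Dunn's post-test.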

Blood = experiment: Drug uptake in ddY mouse blood at 11.1 kBq, iv after 5 min by gamma counting; type: ADME, organism-based; conditions: in vivo
Method in brief: (§2)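 Male ddY mice (6 weeks, 30–35 g) received about 11.1 kBq [125I]tracer in 0.1 mL i.v. via tail vein. Killed at set times, organs dissected and weighed, radioactivity gamma counted. Reported as % injected dose/g tissue, mean ± SD, n = 5–6.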

Liver = experiment: Drug uptake in ddY mouse liver at 11.1 kBq, iv after 60 min by gamma counting; type: ADME, organism-based; conditions: in vivo, 1 h
Method in brief: (§3)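 Male ddY mice (6 weeks, 30–35 g) were given about 11.1 kBq of [125I]tracer in 0.1 mL i.v. via the tail vein. At each time point the animals were killed and organs dissected, weighed and gamma-counted. Uptake is expressed as % injected dose per gram of tissue, mean ± SD, n = 5–6.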

Nucleic Acid = experiment: Ratio of drug level in brain to blood in ddY mouse at 11.1 kBq, iv after 180 min by gamma counting; type: ADME, organism-based; conditions: 3 h
Lung = experiment: Drug uptake in ddY mouse lung at 11.1 kBq, iv after 180 min by gamma counting; type: ADME, organism-based; conditions: in vivo, 3 h; method in brief: as §3
Mus musculus [12] = experiment: In vivo binding affinity to GlyT1 in ddY mouse brain midbrain at 33.3 kBq, iv after 60 mins in presence of nonradioactive compound 2 mg/kg, iv administered 15 mins prior to compound administration relative to control; type: functional
Intestine = experiment: Drug uptake in ddY mouse intestine at 11.1 kBq, iv after 5 min by gamma counting; type: ADME, organism-based; conditions: in vivo; method in brief: as §2

Structure (SMILES)	Activity [1] [%]	Activity [2] [%]	Activity [3] [%]	Activity [4] [%]	Activity [5] [%]	Activity (Mus musculus [6])	Activity [7] [%]	Bmax [8] [pmol]	Activity [9] [%]	Activity (Mus musculus [10])	Activity (Mus musculus [11])	Drug uptake (Blood) [% ID/g]	Drug uptake (Liver) [% ID/g]	Ratio (Nucleic Acid)	Drug uptake (Lung) [% ID/g]	Activity (Mus musculus [12]) [%]	Drug uptake (Intestine) [% ID/g]
CN1CCCC[C@H]1[C@@H](NC(=O)c1cccc(C(F)(F)F)c1I)c1ccccc1	50.2	25.1	108	44.9	92.5	Active	94.1	3.4	20.5	inactive	inactive						
CN1CCCC[C@H]1[C@@H](NC(=O)c1cccc(C(F)(F)F)c1[125I])c1ccccc1												0.87	16.04	0.85	9.34	51	2.47
